Experimental data published in ChEMBL document CHEMBL1909500, “Synthesis and in vitro anticancer activity of 6,7-methylenedioxy (or 5-hydroxy-6-methoxy)-2-(substituted selenophenyl)quinolin-4-one analogs” (Eur J Med Chem, 2011).
Calls of active or inactive are those of the source. The calls are words filed in the database; no cut-off is given here.

Legend:
HL-60 [1] = test: Cell cycle arrest in human HL60 assessed as cell accumulation in Sub-G1 phase at 1 uM after 24 hrs by propidium iodide staining-based flow cytometric analysis; format: functional
In short: (§1)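 HL-60 cells were preincubated for 3 h with or without the pan-caspase inhibitor z-VAD-fmk, then co-exposed to compound at 1 μM for 24 h. Cells were washed in PBS and fixed overnight in ice-cold 70% ethanol at −20 °C. They were stained for 30 min in the dark with propidium iodide 4 μg/mL, 0.1 mg/ml RNase and 1% Triton X-100. DNA content was read on a FACScan flow cytometer.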

HL-60 [2] = test: Induction of apoptosis in human HL60 cells assessed as caspase-3 activation at 0.1 to 1.0 uM after 24 hrs by Western blot analysis; format: functional, cell-based
In short: (§2)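 HL-60 cells at 2 × 10⁵/mL were exposed to the indicated concentrations for 24 h, washed in PBS and lysed for total protein. Immunoblots used HRP-linked secondary antibodies with ECL detection. Cyclin B1, CDK1, caspase-3 (17 kDa active form) and PARP (85 kDa fragment) were quantified and normalised to β-actin.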

A549 = test: Anticancer activity against human A549 cells after 48 hrs by MTT assay; format: functional; conditions: A549, 48 h
M14 = test: Anticancer activity against human M14 cells after 48 hrs by MTT assay; format: functional; conditions: M14, 48 h
HL-60 [3] = test: Induction of cell cycle arrest at G2/M phase in human HL60 cells assessed as decrease in cyclin B1 expression at 0.1 to 1.0 uM after 24 hrs by Western blot analysis; format: functional, cell-based; in short: as §2
HT-29 = test: Anticancer activity against human HT-29 cells after 48 hrs by MTT assay; format: functional; conditions: HT-29, 48 h
ACHN = test: Anticancer activity against human ACHN cells after 48 hrs by MTT assay; format: functional
Malme-3M = test: Anticancer activity against human MALME-3M cells after 48 hrs by MTT assay; format: functional
OVCAR-5 = test: Anticancer activity against human OVCAR5 cells after 48 hrs by MTT assay; format: functional; conditions: OVCAR-5, 48 h
K562 = test: Anticancer activity against human K562 cells after 48 hrs by MTT assay; format: functional; conditions: K562, 48 h
SF-539 = test: Anticancer activity against human SF539 cells after 48 hrs by MTT assay; format: functional; conditions: SF-539, 48 h
MDA-MB-435 = test: Anticancer activity against human MDA-MB-435 cells after 48 hrs by MTT assay; format: functional; conditions: MDA-MB-435, 48 h
SK-MEL-2 = test: Anticancer activity against human SK-MEL-2 cells after 48 hrs by MTT assay; format: functional; conditions: SK-MEL-2, 48 h
HL-60 [4] = test: Induction of apoptosis in human HL60 cells assessed as PARP cleavage at 0.1 to 1.0 uM after 24 hrs by Western blot analysis; format: functional, cell-based; in short: as §2
HCT-15 = test: Anticancer activity against human HCT15 cells after 48 hrs by MTT assay; format: functional; conditions: HCT-15, 48 h
MDA-MB-231 = test: Anticancer activity against human MDA-MB-231 cells after 48 hrs by MTT assay; format: functional; conditions: MDA-MB-231, 48 h
SW-620 = test: Anticancer activity against human SW620 cells after 48 hrs by MTT assay; format: functional; conditions: SW-620, 48 h
CAKI-1 = test: Anticancer activity against human Caki1 cells after 48 hrs by MTT assay; format: functional; conditions: CAKI-1, 48 h
Detroit 551 = test: Cytotoxicity against human Detroit 551 cells after 48 hrs by MTT assay; format: cell-based; conditions: Detroit 551, 48 h
In short: (§3)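 Hep 3B (hepatoma) or Detroit 551 (normal skin) cells, grown at 37 °C and 5% CO₂ in DMEM with 10% FBS, penicillin/streptomycin and 1% L-glutamine, were used in log phase. Cells were exposed to vehicle or compound for 48 h. Growth was read by MTT reduction at 570 nm, and IC50 was calculated.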

LOX IMVI = test: Anticancer activity against human LOXIMVI cells after 48 hrs by MTT assay; format: functional
[5] = Cytotoxicity against human Hep3B cells after 48 hrs by MTT assay; format: functional, cell-based, Hep 3B2; in short: as §3
OVCAR-8 = test: Anticancer activity against human OVCAR8 cells after 48 hrs by MTT assay; format: functional; conditions: OVCAR-8, 48 h
UACC-62 = test: Anticancer activity against human UACC62 cells after 48 hrs by MTT assay; format: functional; conditions: UACC-62, 48 h
RXF 393 = test: Anticancer activity against human RXF393 cells after 48 hrs by MTT assay; format: functional; conditions: RXF 393, 48 h
HL-60 [6] = test: Induction of apoptosis in human HL60 cells assessed as formation of apoptotic bodies at 1 uM after 24 hrs; format: functional, cell-based
In short: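 HL-60 cells were exposed to 1 μM for 24 h. Apoptotic morphology, scored as cell shrinkage and apoptotic bodies, was examined by microscopy at 200×.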

OVCAR-4 = test: Anticancer activity against human OVCAR4 cells after 48 hrs by MTT assay; format: functional; conditions: OVCAR-4, 48 h
HL-60 [7] = test: Cell cycle arrest in human HL60 assessed as cell accumulation in Sub-G1 phase at 1 uM after 24 hrs pretreated with pan-caspase inhibitor z-VAD-fmk for 3 hrs by propidium iodide staining-based flow cytometric analysis; format: functional; parameters: scale not given: the % may be the effect or the level left; in short: as §1
SF-295 = test: Anticancer activity against human SF295 cells after 48 hrs by MTT assay; format: functional; conditions: SF-295, 48 h
NCI-H460 = test: Anticancer activity against human NCI-H460 cells after 48 hrs by MTT assay; format: functional; conditions: NCI-H460, 48 h
A498 = test: Anticancer activity against human A498 cells after 48 hrs by MTT assay; format: functional; conditions: A498, 48 h
[8] = read-out: pLC50 (the source's name) (converted)

Cc1ccc(-c2cc(=O)c3cc4c(cc3[nH]2)OCO4)[se]1
Activity (HL-60 [1]): 21% | Activity (HL-60 [2]): Active | GI50 (A549): 245 nM | CC50 (A549; [8]): > 100000 nM | TGI (A549; read-out: pTGI (converted)): 646 nM | GI50 (M14): 229 nM | CC50 (M14; [8]): > 100000 nM | TGI (M14; read-out: pTGI): > 100000 nM | Activity (HL-60 [3]): Active | GI50 (HT-29): 269 nM | CC50 (HT-29; [8]): > 100000 nM | TGI (HT-29; read-out: pTGI): > 100000 nM | GI50 (ACHN): 759 nM | CC50 (ACHN; [8]): > 100000 nM | TGI (ACHN; read-out: pTGI): > 100000 nM | GI50 (Malme-3M): 427 nM | CC50 (Malme-3M; [8]): > 100000 nM | TGI (Malme-3M; read-out: pTGI): > 100000 nM | GI50 (OVCAR-5): 1700 nM | CC50 (OVCAR-5; [8]): > 100000 nM | TGI (OVCAR-5; read-out: pTGI): > 100000 nM | GI50 (K562): 282 nM | CC50 (K562; [8]): > 100000 nM | TGI (K562; read-out: pTGI): > 100000 nM | GI50 (SF-539): 245 nM | CC50 (SF-539; [8]): > 100000 nM | TGI (SF-539; read-out: pTGI (converted)): 708 nM | GI50 (MDA-MB-435): 52.5 nM | CC50 (MDA-MB-435; [8]): > 100000 nM | TGI (MDA-MB-435; read-out: pTGI (converted)): 427 nM | GI50 (SK-MEL-2): 110 nM | CC50 (SK-MEL-2; [8]): > 100000 nM | TGI (SK-MEL-2; read-out: pTGI (converted)): 525 nM | Activity (HL-60 [4]): Active | GI50 (HCT-15): 339 nM | CC50 (HCT-15; [8]): > 100000 nM | TGI (HCT-15; read-out: pTGI): > 100000 nM | GI50 (MDA-MB-231): 501 nM | CC50 (MDA-MB-231; [8]): > 100000 nM | TGI (MDA-MB-231; read-out: pTGI): > 100000 nM | GI50 (SW-620): 407 nM | CC50 (SW-620; [8]): > 100000 nM | TGI (SW-620; read-out: pTGI): > 100000 nM | GI50 (CAKI-1): 1820 nM | CC50 (CAKI-1; [8]): > 100000 nM | TGI (CAKI-1; read-out: pTGI): > 100000 nM | IC50 (Detroit 551): > 25000 nM | GI50 (LOX IMVI): 646 nM | CC50 (LOX IMVI; [8]): > 100000 nM | TGI (LOX IMVI; read-out: pTGI): > 100000 nM | IC50 [5]: 200 nM | GI50 (OVCAR-8): 339 nM | CC50 (OVCAR-8; [8]): > 100000 nM | TGI (OVCAR-8; read-out: pTGI): > 100000 nM | GI50 (UACC-62): 398 nM | CC50 (UACC-62; [8]): > 100000 nM | TGI (UACC-62; read-out: pTGI): > 100000 nM | GI50 (RXF 393): 229 nM | CC50 (RXF 393; [8]): > 100000 nM | TGI (RXF 393; read-out: pTGI (converted)): 589 nM | Activity (HL-60 [6]): Active | GI50 (OVCAR-4): 575 nM | CC50 (OVCAR-4; [8]): > 100000 nM | TGI (OVCAR-4; read-out: pTGI): > 100000 nM | Activity (HL-60 [7]): 10.2% | GI50 (SF-295): 347 nM | CC50 (SF-295; [8]): > 100000 nM | TGI (SF-295; read-out: pTGI): > 100000 nM | GI50 (NCI-H460): 331 nM | CC50 (NCI-H460; [8]): > 100000 nM | TGI (NCI-H460; read-out: pTGI): > 100000 nM | GI50 (A498): 372 nM | CC50 (A498; [8]): > 100000 nM | TGI (A498; read-out: pTGI): > 100000 nM
